Activity calls are given as the source filed them. The calls are words filed in the database; no cut-off is given here.
Columns and labels:
[1] = 1-Octanol-phosphate buffered saline partition coefficient, log D of compound at […] by tandem mass spectrometry method; assay type: physicochemical
Cytochrome P450 2D6 = Cytochrome P450 2D6 (Homo sapiens, UniProt P10635); assay: Inhibition of CYP2D6 (unknown origin); assay type: ADME
Syrian golden hamster [2] = assay: Reduction in LDL cholesterol level in Syrian hamster plasma at 0.3 and 10 mg/kg, po dosed once daily for 2 weeks and measured 24 hrs post last dose by HPLC size exclusion chromatography method; assay type: functional, organism-based; settings: Mesocricetus auratus
Procedure, shortened: (§1)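 Chow-fed hamsters gavaged once daily in the morning for 2 weeks (0.3, 1, 3, 10 mg/kg; vehicle 10 mL/kg). Blood is drawn from the abdominal vein under isoflurane 24 h post last dose, after a 16 h fast. Lipoprotein cholesterol is measured by Superose 6 HPLC with online enzymatic detection at 580 nm, standardized to control plasma. Mean ± SEM, n=6, Dunnett test.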

[3] = Clearance in Sprague-Dawley rat plasma at 1 mg/kg, iv or 3 mg/kg, po by LC-ESI-MS/MS analysis; assay type: ADME, organism-based
Procedure, shortened: (§2)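 Conscious 7-week-old male Sprague-Dawley rats on standard diet with free water. Dosing is 1 mg/kg iv bolus in N-methylpyrrolidin-2-one/PEG 200, or 3 mg/kg oral suspension in 0.5% aqueous methylcellulose. Blood is sampled at various time points after administration.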

[4] = Drug uptake in Syrian hamster plasma at 10 mg/kg, po dosed once daily for 14 days measured 24 hrs post last dose by LC-MS/MS method; assay type: ADME, organism-based, Mesocricetus auratus; settings: in vivo
Procedure, shortened: (§3)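 Chow-fed hamsters dosed orally once daily for 14 days. Blood and ~100 mg adipose, adrenal and liver samples are taken 24 h after the final dose. Tissues are flash-frozen and stored at −80 °C. Total drug concentrations are measured by LC-MS/MS. Mean ± SEM, seven animals per group.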

[5] = target: T1, Cholesteryl ester transfer protein (Homo sapiens) (UniProt P11597); assay: Inhibition of CETP activity in human serum at upto 1200 mg/dl serum triglyceride concentration by LC-MS/MS method; settings: in the assay text read “fluorescence method” for “LC-MS/MS method”
T1 sequence (whole entry): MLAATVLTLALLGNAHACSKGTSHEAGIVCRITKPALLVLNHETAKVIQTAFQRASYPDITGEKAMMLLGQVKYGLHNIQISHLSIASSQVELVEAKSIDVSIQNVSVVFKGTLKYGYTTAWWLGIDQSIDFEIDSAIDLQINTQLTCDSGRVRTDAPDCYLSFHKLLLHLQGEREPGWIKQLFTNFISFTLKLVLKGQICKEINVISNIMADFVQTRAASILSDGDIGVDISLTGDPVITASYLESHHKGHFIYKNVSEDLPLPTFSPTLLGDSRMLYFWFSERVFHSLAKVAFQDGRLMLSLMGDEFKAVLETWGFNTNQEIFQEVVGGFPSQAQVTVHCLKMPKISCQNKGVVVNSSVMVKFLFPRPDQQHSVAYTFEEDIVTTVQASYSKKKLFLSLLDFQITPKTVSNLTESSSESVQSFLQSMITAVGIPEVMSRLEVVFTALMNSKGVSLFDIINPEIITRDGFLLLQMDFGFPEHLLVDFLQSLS
Procedure, shortened: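 Three human serum pools of differing triglyceride level. IC50 values are the mean of two replicates per pool.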

[6] = Half life in Sprague-Dawley rat at 1 mg/kg, iv or 3 mg/kg, po by LC-ESI-MS/MS analysis; assay type: ADME, organism-based; settings: in vivo; procedure, shortened: as §2
Serum [7] = assay: Drug uptake in lipoprotein deficient serum fraction of human serum from human donors with normal triglyceride levels (<150 mg/dL) by LC-MS/MS method; assay type: ADME, cell-free
Procedure, shortened: (§4)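 Pooled unfasted human serum (mean TG 122, 347 or 958 mg/dL) spiked with inhibitor to 500 ng/mL, 37 °C, 1 h. NaBr density-gradient ultracentrifugation, 18.5 h at 15 °C. Acetonitrile precipitation, glyburide internal standard, LC-MS/MS in duplicate. Result given as % of total across pools.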

Rattus norvegicus [8] = assay: Toxicity in cannulated Sprague-Dawley rat assessed as increase in plasma aldosterone levels at 5 mg/kg, iv by radioimmunoassay; assay type: organism-based; settings: in vivo
Serum [9] = assay: Drug uptake in HDL fraction of human serum from human donors with normal triglyceride levels (<150 mg/dL) by LC-MS/MS method; assay type: ADME, cell-free; procedure, shortened: as §4
Cytochrome P450 3A4 [10] = target: T2, Cytochrome P450 3A4 (Homo sapiens, UniProt P08684); assay: Inhibition of CYP3A4 (unknown origin) in the presence of midozolam; assay type: ADME
Serum [11] = assay: Drug uptake in HDL fraction of human serum from human donors with triglyceride levels ( 300-500 and >750 mg/dL) by LC-MS/MS method; assay type: ADME, cell-free; procedure, shortened: as §4
Serum [12] = assay: Drug uptake in LDL fraction of human serum from human donors with triglyceride levels ( 300-500 and >750 mg/dL) by LC-MS/MS method; assay type: ADME, cell-free; procedure, shortened: as §4
Serum [13] = assay: Drug uptake in lipoprotein deficient serum fraction of human serum from human donors with triglyceride levels ( 300-500 and >750 mg/dL) by LC-MS/MS method; assay type: ADME, cell-free; procedure, shortened: as §4
Serum [14] = assay: Drug uptake in triglyceride rich lipoprotein fraction of human serum from human donors with triglyceride levels ( 300-500 and >750 mg/dL) by LC-MS/MS method; assay type: ADME, cell-free; procedure, shortened: as §4
[15] = Oral bioavailability in Sprague-Dawley rat at 3 mg/kg by LC-ESI-MS/MS analysis; assay type: ADME, organism-based; settings: in vivo; procedure, shortened: as §2
Hamster [16] = assay: Increase in HDL cholesterol levels in hamster plasma by HPLC size exclusion chromatography method relative to control; assay type: functional; settings: Cricetinae; procedure, shortened: as §1
Plasma = assay: Protein binding in human plasma using [14C]-labeled compound after 3 hrs by scintillation counting based ultracentrifugation method; assay type: ADME, cell-free
Procedure, shortened: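 Human plasma spiked with [14C]-labelled compound at 50−10000 ng/mL, then ultracentrifuged 3 h at 37 °C at 306000g. Supernatant radioactivity is counted by scintillation. Bound fraction = (total − supernatant)/total.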

Hamster [17] = assay: Ex vivo inhibition of CETP activity in hamster hypertriglyceridemia model treated with 100 mg/kg, iv Triton WR-1339 dosed 5 hrs post compound dose measured every 15 mins for 120 mins by fluorescence method; assay type: functional, organism-based; settings: Cricetinae
Procedure, shortened: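 Chow-fed hamsters given a single gavage dose of compound or vehicle. Triton WR-1339 (100 mg/kg) or saline is given iv 5 h later, and plasma is taken 3 h after that. Plasma (final 80%) is mixed with fluorescent donor in 50 mM Tris-HCl pH 7.4, 150 mM NaCl, 2 mM EDTA. Ex/em 485/535 nm, read every 15 min for 120 min at 37 °C. Activity is the 30–90 min slope. Five animals per group.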

Serum [18] = assay: Drug uptake in LDL fraction of human serum from human donors with normal triglyceride levels (<150 mg/dL) by LC-MS/MS method; assay type: ADME, cell-free; procedure, shortened: as §4
[19] = AUC (infinity) in Sprague-Dawley rat at 1 mg/kg, iv or 3 mg/kg, po by LC-ESI-MS/MS analysis; assay type: ADME, organism-based; settings: in vivo; procedure, shortened: as §2
Syrian golden hamster [20] = assay: Inhibition of CETP in Syrian hamster blood at 0.3 to 10 mg/kg, po dosed once daily for 2 weeks and measured 24 hrs post last dose; assay type: functional, organism-based; settings: Mesocricetus auratus
NCI-H295R = assay: Toxicty in human NCI-H295R cells assessed as increase in aldosterone levels at 0.1 to 10000 nM after 24 hrs by scintillation proximity assay; assay type: toxicity, cell-based; settings: 10 µM
Syrian golden hamster [21] = assay: Increase in HDL cholesterol level in Syrian hamster plasma at 0.3 and 10 mg/kg, po dosed once daily for 2 weeks and measured 24 hrs post last dose by HPLC size exclusion chromatography method relative to control; assay type: functional, organism-based; settings: Mesocricetus auratus; procedure, shortened: as §1
[22] = Drug uptake in Syrian hamster adrenal tissue at 10 mg/kg, po dosed once daily for 14 days measured 24 hrs post last dose by LC-MS/MS method; assay type: ADME, organism-based, Mesocricetus auratus, Adrenal gland; settings: in vivo; procedure, shortened: as §3
Serum [23] = assay: Drug uptake in triglyceride rich lipoprotein fraction of human serum from human donors with normal triglyceride levels (<150 mg/dL) by LC-MS/MS method; assay type: ADME, cell-free; procedure, shortened: as §4
[24] = Volume of distribution in Sprague-Dawley rat at 1 mg/kg, iv or 3 mg/kg, po by LC-ESI-MS/MS analysis; assay type: ADME, organism-based; settings: in vivo; procedure, shortened: as §2
Cytochrome P450 3A4 [25] = target: T2, Cytochrome P450 3A4; assay: Inhibition of CYP3A4 (unknown origin) in the presence of testosterone; assay type: ADME
[26] = Drug uptake in Syrian hamster adipose tissue at 10 mg/kg, po dosed once daily for 14 days measured 24 hrs post last dose by LC-MS/MS method; assay type: ADME, organism-based, Mesocricetus auratus; settings: in vivo; procedure, shortened: as §3
Syrian golden hamster [27] = assay: Reduction in LDL cholesterol level in Syrian hamster plasma at 0.3 and 10 mg/kg, po dosed once daily for 2 weeks and measured 24 hrs post last dose by HPLC size exclusion chromatography method relative to control; assay type: functional, organism-based; settings: Mesocricetus auratus; procedure, shortened: as §1
[28] = Selectivity for inhibition of CYP2C9 (unknown origin) to IC50 for inhibition of CETP in human plasma
[29] = Selectivity for inhibition of CYP3A4 (unknown origin) to IC50 for inhibition of CETP in human plasma
[30] = Selectivity for inhibition of CYP2D6 (unknown origin) to IC50 for inhibition of CETP in human plasma
Rattus norvegicus [31] = assay: Toxicity in cannulated Sprague-Dawley rat assessed as increase in mean arterial pressure at 5 mg/kg, iv by blood pressure transducer based method; assay type: organism-based; settings: in vivo
Cytochrome P450 2C9 = Cytochrome P450 2C9 (Homo sapiens, UniProt P11712); assay: Inhibition of CYP2C9 (unknown origin); assay type: ADME
Syrian golden hamster [32] = assay: Inhibition of CETP in Syrian hamster blood at 3 and 10 mg/kg, po dosed once daily for 2 weeks and measured 24 hrs post last dose; assay type: functional, organism-based; settings: Mesocricetus auratus

T2 sequence (P08684 whole entry): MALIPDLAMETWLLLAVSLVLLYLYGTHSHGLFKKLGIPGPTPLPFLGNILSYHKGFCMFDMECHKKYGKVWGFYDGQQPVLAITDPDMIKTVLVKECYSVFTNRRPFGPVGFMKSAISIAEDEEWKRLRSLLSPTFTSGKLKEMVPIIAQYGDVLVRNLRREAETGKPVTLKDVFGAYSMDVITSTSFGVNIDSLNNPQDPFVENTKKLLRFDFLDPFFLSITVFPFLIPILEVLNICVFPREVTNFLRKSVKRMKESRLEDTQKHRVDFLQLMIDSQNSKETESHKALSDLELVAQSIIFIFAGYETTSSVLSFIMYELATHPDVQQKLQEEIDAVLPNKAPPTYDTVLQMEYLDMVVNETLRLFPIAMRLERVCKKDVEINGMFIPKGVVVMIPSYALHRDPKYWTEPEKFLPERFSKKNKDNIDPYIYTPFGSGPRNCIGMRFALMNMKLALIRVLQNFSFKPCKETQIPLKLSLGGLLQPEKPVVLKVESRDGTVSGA
Chain of Cytochrome P450 2C9 (P11712 whole entry): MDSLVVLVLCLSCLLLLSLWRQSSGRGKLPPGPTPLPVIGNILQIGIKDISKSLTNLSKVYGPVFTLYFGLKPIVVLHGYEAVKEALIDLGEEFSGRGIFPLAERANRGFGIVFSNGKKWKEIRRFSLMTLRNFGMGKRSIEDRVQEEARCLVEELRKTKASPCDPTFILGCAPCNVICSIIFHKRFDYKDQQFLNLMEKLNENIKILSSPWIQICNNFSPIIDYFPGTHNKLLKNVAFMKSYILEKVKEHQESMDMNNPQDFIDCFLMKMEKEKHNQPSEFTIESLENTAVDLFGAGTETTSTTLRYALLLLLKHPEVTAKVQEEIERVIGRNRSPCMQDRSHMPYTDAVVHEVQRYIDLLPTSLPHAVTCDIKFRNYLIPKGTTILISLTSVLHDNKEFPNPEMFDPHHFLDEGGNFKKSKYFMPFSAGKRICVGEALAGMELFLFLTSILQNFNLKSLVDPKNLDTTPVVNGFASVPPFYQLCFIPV
Chain of Cytochrome P450 2D6 (P10635 whole entry): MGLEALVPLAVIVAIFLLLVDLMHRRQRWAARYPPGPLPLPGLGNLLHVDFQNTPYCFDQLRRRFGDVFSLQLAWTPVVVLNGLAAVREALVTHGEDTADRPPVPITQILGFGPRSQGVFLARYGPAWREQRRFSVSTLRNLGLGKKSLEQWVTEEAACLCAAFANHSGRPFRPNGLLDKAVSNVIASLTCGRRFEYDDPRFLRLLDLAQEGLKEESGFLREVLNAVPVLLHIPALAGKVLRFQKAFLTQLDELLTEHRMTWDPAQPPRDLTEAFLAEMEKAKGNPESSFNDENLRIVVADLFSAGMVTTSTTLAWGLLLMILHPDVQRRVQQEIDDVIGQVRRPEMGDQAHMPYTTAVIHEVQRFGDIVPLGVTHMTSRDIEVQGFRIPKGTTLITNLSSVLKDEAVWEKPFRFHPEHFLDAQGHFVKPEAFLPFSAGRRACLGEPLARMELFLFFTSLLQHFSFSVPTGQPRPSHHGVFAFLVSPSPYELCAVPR

SMILES: CC[C@@H]1C[C@H](N(Cc2cc(C(F)(F)F)cc(C(F)(F)F)c2)c2ncc(-c3cnn(C)c3)cn2)C[C@H](CC)N1C(=O)O[C@H]1CC[C@H](C(=O)O)CC1
- logD [1]: 5.2
- IC50 (Cytochrome P450 2D6): 31 µM
- Activity (Syrian golden hamster [2]): Dose-dependent effect
- clearance [3]: 1.5 mL/min/kg
- Drug uptake [4]: Active
- inhibition [5]: Active
- half-life [6]: 5.8 h
- Drug uptake (Serum [7]): Active
- Activity (Rattus norvegicus [8]): Non-Toxic
- Drug uptake (Serum [9]): Active
- IC50 (Cytochrome P450 3A4 [10]): 10.6 µM
- Drug uptake (Serum [11]): Active
- Drug uptake (Serum [12]): Active
- Drug uptake (Serum [13]): Active
- Drug uptake (Serum [14]): Active
- bioavailability [15]: 43%
- Activity (Hamster [16]): Dose-dependent effect
- PPB (Plasma): 99.4%
- inhibition (Hamster [17]): Active
- Drug uptake (Serum [18]): Active
- AUC(0-inf) [19]: 27.2 µM·h
- inhibition (Syrian golden hamster [20]): Active
- Activity (NCI-H295R): Non-Toxic
- Activity (Syrian golden hamster [21]): Dose-dependent effect
- Drug uptake [22]: Not Active
- Drug uptake (Serum [23]): Active
- Vd [24]: 0.57 L/kg
- IC50 (Cytochrome P450 3A4 [25]): > 50 µM
- Drug uptake [26]: Not Active
- Activity (Syrian golden hamster [27]): Active
- Selectivity ratio [28]: >170
- Selectivity ratio [29]: >170
- Selectivity ratio [30]: >170
- Activity (Rattus norvegicus [31]): Non-Toxic
- IC50 (Cytochrome P450 2C9): 19 µM

SMILES: COc1cc(F)c(C(C)C)cc1-c1ccc(C(F)(F)F)cc1CN1C(=O)O[C@H](c2cc(C(F)(F)F)cc(C(F)(F)F)c2)[C@@H]1C [ANACETRAPIB]
- logD [1]: > 5.9
- Activity (Syrian golden hamster [2]): Dose-dependent effect
- Drug uptake [4]: Not Active
- inhibition [5]: inactive
- Drug uptake (Serum [7]): Active
- Drug uptake (Serum [9]): Active
- inhibition (Syrian golden hamster [32]): Active
- Drug uptake (Serum [14]): Active
- Activity (Hamster [16]): Dose-dependent effect
- inhibition (Hamster [17]): inactive
- Drug uptake (Serum [18]): Active
- Activity (NCI-H295R): Non-Toxic
- Activity (Syrian golden hamster [21]): Dose-dependent effect
- Drug uptake [22]: Active
- Drug uptake (Serum [23]): Active
- Drug uptake [26]: Active
- Activity (Syrian golden hamster [27]): Active

Reference: ChEMBL document CHEMBL4028876, “Discovery of a Novel Piperidine-Based Inhibitor of Cholesteryl Ester Transfer Protein (CETP) That Retains Activity in Hypertriglyceridemic Plasma” (J Med Chem, 2017)
